Values after ≈ are worked out from the molar mass of the structure shown.
How the values were obtained:
Type in all cases: functional
[1] = tested on: Trichophyton mentagrophytes; test: Antifungal activity against Trichophyton mentagrophytes at MIC after 3 to 4 days
Method in brief: (§1)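 Fungal suspension made by transferring a loopful of culture to 3 mL saline and seeding agar plates, 20 mL agar per dish, dried 1 h at 37 °C. Punched wells loaded with test compound in DMSO at its MIC. DMSO-only control. Triplicate plates held 3-4 days at 37 °C. Inhibition zone diameter measured.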

Aspergillus flavus [2] = test: Antifungal activity against Aspergillus flavus NCIM N0.524 after 3 to 4 days by serial plate dilution method
Klebsiella pneumoniae [3] = test: Antibacterial activity against Klebsiella pneumoniae after 16 to 18 hrs by […]
Klebsiella pneumoniae [4] = test: Antibacterial activity against Klebsiella pneumoniae at MIC after 3 to 4 days
Method in brief: (§2)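 Agar well diffusion on seeded agar plates, 20 mL agar per dish, dried 1 h at 37 °C. Wells punched and loaded with test compound in DMSO at its MIC. DMSO-only control. Plates run in triplicate and kept 3-4 days at 37 °C. Inhibition zone diameter measured.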

Escherichia coli [5] = test: Antibacterial activity against Escherichia coli ATCC 25922 after 16 to 18 hrs by […]
Staphylococcus aureus [6] = test: Antibacterial activity against Staphylococcus aureus ATCC 25923 at […] after 3 to 4 days; method in brief: as §2
Escherichia coli [7] = test: Antibacterial activity against Escherichia coli ATCC 25922 at MIC after 3 to 4 days; method in brief: as §2
Bacillus subtilis [8] = test: Antibacterial activity against Bacillus subtilis at MIC after 3 to 4 days; method in brief: as §2
Aspergillus flavus [9] = test: Antifungal activity against Aspergillus flavus NCIM N0.524 at MIC after 3 to 4 days; method in brief: as §1
Talaromyces marneffei [10] = test: Antifungal activity against Penicillium marneffei at MIC after 3 to 4 days; method in brief: as §1
[11] = tested on: Mycolicibacterium smegmatis; test: Antitubercular activity against Mycobacterium smegmatis ATCC 19420 after 7 days by resazurin assay; details: ATCC 19420, 168 h
Method in brief: (§3)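 Middlebrook 7H9 broth with 10% OADC, culture adjusted to McFarland 2. 50 µL culture added to 150 µL fresh medium. Stocks at 2 mg/mL in DMF, tested first at 1, 10 and 100 µg/mL, then at 0.3125-5 µg/mL. DMF controls. After 7 days at 37 °C, 0.01% resazurin added. Blue-to-pink change read for MIC.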

Candida albicans [12] = test: Antifungal activity against Candida albicans after 3 to 4 days by serial plate dilution method
Aspergillus fumigatus [13] = test: Antifungal activity against Aspergillus fumigatus NCIM N0.902 at MIC after 3 to 4 days; method in brief: as §1
Candida albicans [14] = test: Antifungal activity against Candida albicans at MIC after 3 to 4 days; method in brief: as §1
[15] = tested on: Trichophyton mentagrophytes; test: Antifungal activity against Trichophyton mentagrophytes after 3 to 4 days by serial plate dilution method
Aspergillus fumigatus [16] = test: Antifungal activity against Aspergillus fumigatus NCIM N0.902 after 3 to 4 days by serial plate dilution method
Pseudomonas aeruginosa [17] = test: Antibacterial activity against Pseudomonas aeruginosa ATCC 27853 after 16 to 18 hrs by […]
[18] = tested on: Mycobacterium tuberculosis; test: Antitubercular activity against Mycobacterium tuberculosis H37Rv after 7 days by resazurin assay; details: 168 h
Method in brief: (§4)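 M. tuberculosis H37Rv ATCC 27294 grown in Middlebrook 7H9 broth with 10% OADC and adjusted to McFarland 2. Culture was diluted 1:4 into fresh medium. Compounds came from 2 mg/mL DMF stocks, screened first at 1, 10 and 100, then at 0.3125–5. DMF-only controls were included. After 7 days at 37 °C, 0.01% resazurin was added; a blue-to-pink change marked growth, and the MIC was read.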

Pseudomonas aeruginosa [19] = test: Antibacterial activity against Pseudomonas aeruginosa ATCC 27853 at MIC after 3 to 4 days; method in brief: as §2
Bacillus subtilis [20] = test: Antibacterial activity against Bacillus subtilis after 16 to 18 hrs by […]
[21] = tested on: Mycobacterium tuberculosis; test: Antitubercular activity against Mycobacterium tuberculosis H37Rv assessed as growth inhibition after 7 days by resazurin assay; method in brief: as §4
Talaromyces marneffei [22] = test: Antifungal activity against Penicillium marneffei after 3 to 4 days by serial plate dilution method
[23] = tested on: Mycolicibacterium fortuitum; test: Antitubercular activity against Mycobacterium fortuitum ATCC 19542 after 7 days by resazurin assay; details: ATCC 19542, 168 h; method in brief: as §3
Staphylococcus aureus [24] = test: Antibacterial activity against Staphylococcus aureus ATCC 25923 after 16 to 18 hrs by serial plate dilution method

SMILES | diameter of the inhibition zone (DIZ) [1] | MIC (Aspergillus flavus [2]) | MIC (Klebsiella pneumoniae [3]) | diameter of the inhibition zone (DIZ) (Klebsiella pneumoniae [4]) | MIC (Escherichia coli [5]) | diameter of the inhibition zone (DIZ) (Staphylococcus aureus [6]) | diameter of the inhibition zone (DIZ) (Escherichia coli [7]) | diameter of the inhibition zone (DIZ) (Bacillus subtilis [8]) | diameter of the inhibition zone (DIZ) (Aspergillus flavus [9]) | diameter of the inhibition zone (DIZ) (Talaromyces marneffei [10]) | MIC [11] | MIC (Candida albicans [12]) | diameter of the inhibition zone (DIZ) (Aspergillus fumigatus [13]) | diameter of the inhibition zone (DIZ) (Candida albicans [14]) | MIC [15] | MIC (Aspergillus fumigatus [16]) | MIC (Pseudomonas aeruginosa [17]) | MIC [18] | diameter of the inhibition zone (DIZ) (Pseudomonas aeruginosa [19]) | MIC (Bacillus subtilis [20]) | other results
Nc1nc(COC(=O)c2cccs2)cs1 | 16 mm | 25 µg/mL (≈ 104 µM) | 25 µg/mL (≈ 104 µM) | <10 mm | 6.25 µg/mL (≈ 26 µM) | 11 mm | 16 mm | <10 mm | <10 mm | <10 mm | 10 µg/mL (≈ 41.6 µM) | 12.5 µg/mL (≈ 52 µM) | 16 mm | 11 mm | 6.25 µg/mL (≈ 26 µM) | 6.25 µg/mL (≈ 26 µM) | 6.25 µg/mL (≈ 26 µM) | 10 µg/mL (≈ 41.6 µM) | 16 mm | 25 µg/mL (≈ 104 µM) | growth inhibition (GI) [21]: <90%; MIC (Talaromyces marneffei [22]): 25 µg/mL (≈ 104 µM); MIC [23]: 10 µg/mL (≈ 41.6 µM); MIC (Staphylococcus aureus [24]): 12.5 µg/mL (≈ 52 µM)
N#CCCc1cccc(C(=O)OCc2csc(N)n2)c1 | <10 mm | 6.25 µg/mL (≈ 21.8 µM) | 12.5 µg/mL (≈ 43.5 µM) | 11 mm | 6.25 µg/mL (≈ 21.8 µM) | 16 mm | 16 mm | 16 mm | 16 mm | 16 mm | 1 µg/mL (≈ 3.48 µM) | 12.5 µg/mL (≈ 43.5 µM) | <10 mm | 11 mm | 25 µg/mL (≈ 87 µM) | 25 µg/mL (≈ 87 µM) | 6.25 µg/mL (≈ 21.8 µM) | 0.625 µg/mL (≈ 2.18 µM) | 16 mm | 6.25 µg/mL (≈ 21.8 µM) | growth inhibition (GI) [21]: 95%; MIC (Talaromyces marneffei [22]): 6.25 µg/mL (≈ 21.8 µM); MIC [23]: 10 µg/mL (≈ 34.8 µM); MIC (Staphylococcus aureus [24]): 6.25 µg/mL (≈ 21.8 µM)
Nc1nc(COC(=O)c2ccccc2[N+](=O)[O-])cs1 | <10 mm | 25 µg/mL (≈ 89.5 µM) | 6.25 µg/mL (≈ 22.4 µM) | 16 mm | 12.5 µg/mL (≈ 44.8 µM) | 11 mm | 11 mm | 11 mm | <10 mm | 11 mm | 10 µg/mL (≈ 35.8 µM) | 25 µg/mL (≈ 89.5 µM) | <10 mm | <10 mm | 25 µg/mL (≈ 89.5 µM) | 25 µg/mL (≈ 89.5 µM) | 25 µg/mL (≈ 89.5 µM) | 0.625 µg/mL (≈ 2.24 µM) | <10 mm | 12.5 µg/mL (≈ 44.8 µM) | growth inhibition (GI) [21]: 95%; MIC (Talaromyces marneffei [22]): 12.5 µg/mL (≈ 44.8 µM); MIC [23]: 10 µg/mL (≈ 35.8 µM); MIC (Staphylococcus aureus [24]): 12.5 µg/mL (≈ 44.8 µM)
